Data from ChEMBL document CHEMBL1671867, “Novel polymyxin derivatives carrying only three positive charges are effective antibacterial agents” (Antimicrob Agents Chemother, 2008).
Converted amounts (≈) assume the structure as drawn. Bridge positions count the residues as written; N and C are the ends. Square brackets hold non-standard residues; d marks the D form. Peptide text beside a SMILES is read from it. * marks the point of attachment. Octanoyl = CCCCCCCC(=O)*; Dab = NCC[C@H](N)C(=O)O; Abu = CC[C@H](N)C(=O)O

Experiments:
Escherichia coli [1] = assay: Antibacterial activity against Escherichia coli IH3080 assessed as growth inhibition at 10 ug after 18 hrs by […] in presence of 1 ug/ml rifampin; assay type: functional
Escherichia coli [2] = assay: Antibacterial activity against Escherichia coli IH3080 assessed as growth inhibition at 10 ug after 18 hrs by […]; assay type: functional
Escherichia coli [3] = assay: Antibacterial activity against Escherichia coli ATCC […] by CLSI M7-A7 agar dilution method; assay type: functional
Candida albicans = assay: Antibacterial activity against Candida albicans ATCC 28366 by CLSI M7-A7 agar dilution method; assay type: functional
Staphylococcus aureus = assay: Antibacterial activity against Staphylococcus aureus ATCC 25923 by CLSI M7-A7 agar dilution method; assay type: functional
How it was run: (§1)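 Agar dilution on Mueller-Hinton agar with test substance at 0.25 to 32 μg/ml in twofold steps. Spots of about 10^4 CFU applied with a multipoint inoculator.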

Escherichia coli [4] = assay: Antibacterial activity against Escherichia coli SC 9253 by CLSI M7-A7 agar dilution method; assay type: functional; how it was run: as §1
Escherichia coli [5] = assay: Antibacterial activity against Escherichia coli SC 9252 by CLSI M7-A7 agar dilution method; assay type: functional
Pseudomonas aeruginosa = assay: Antibacterial activity against Pseudomonas aeruginosa ATCC 27853 by CLSI M7-A7 agar dilution method; assay type: functional; how it was run: as §1
Acinetobacter baumannii [6] = assay: Antibacterial activity against Acinetobacter baumannii by CLSI M7-A7 agar dilution method; assay type: functional
Serratia marcescens = assay: Antibacterial activity against Serratia marcescens ATCC 8100 by CLSI M7-A7 agar dilution method; assay type: functional; how it was run: as §1
Acinetobacter baumannii [7] = assay: Antibacterial activity against Acinetobacter baumannii ATCC 19606 by CLSI M7-A7 agar dilution method; assay type: functional
Citrobacter freundii = assay: Antibacterial activity against Citrobacter freundii ATCC 8090 by CLSI M7-A7 agar dilution method; assay type: functional
Enterobacter cloacae [8] = assay: Antibacterial activity against Enterobacter cloacae by CLSI M7-A7 agar dilution method; assay type: functional
Enterobacter cloacae [9] = assay: Antibacterial activity against Enterobacter cloacae CCUG52947 by CLSI M7-A7 agar dilution method; assay type: functional
Enterobacter cloacae [10] = assay: Antibacterial activity against Enterobacter cloacae ATCC 23355 by CLSI M7-A7 agar dilution method; assay type: functional
Klebsiella oxytoca [11] = assay: Antibacterial activity against Klebsiella oxytoca CCUG51683 by CLSI M7-A7 agar dilution method; assay type: functional; how it was run: as §1
Klebsiella oxytoca [12] = assay: Antibacterial activity against Klebsiella oxytoca ATCC 13182 by CLSI M7-A7 agar dilution method; assay type: functional; how it was run: as §1
Klebsiella pneumoniae [13] = assay: Antibacterial activity against Klebsiella pneumoniae by CLSI M7-A7 agar dilution method; assay type: functional; how it was run: as §1
Escherichia coli [14] = assay: Antibacterial activity against Escherichia coli by CLSI M7-A7 agar dilution method; assay type: functional; how it was run: as §1
Klebsiella pneumoniae [15] = assay: Antibacterial activity against Klebsiella pneumoniae CCUG45421 by CLSI M7-A7 agar dilution method; assay type: functional; how it was run: as §1
Escherichia coli [16] = assay: Antibacterial activity against Escherichia coli IH3080 by CLSI M7-A7 agar dilution method; assay type: functional
[17] = Inhibition of [3H]gentamicin binding to brush border membrane of renal cortex
How it was run: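 Brush border membrane vesicles prepared from male albino rat renal cortex by Mg2+-EGTA precipitation. Incubated with 20 μM [3H]gentamicin in 10 mM HEPES pH 7.5 with 300 mM mannitol, with or without compound, 60 min at 4°C. Then filtered, washed, and bound radioactivity counted by scintillation. IC50 fitted with the Hill equation.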

Compound: CCCCCCCC(=O)N[C@H](C(=O)N[C@@H](CC)C(=O)N[C@H]1CCNC(=O)[C@H](CC(C)C)NC(=O)[C@H](CCN)NC(=O)[C@H](CCN)NC(=O)[C@H](CC(C)C)NC(=O)[C@@H](Cc2ccccc2)NC(=O)[C@H](CCN)NC1=O)[C@@H](C)O (Octanoyl-T[Abu][Dab][Dab][dF]L[Dab][Dab]L; lactam 3-C)
- inhibition zone (IZ) (Escherichia coli [1]): 180 mm2
- inhibition zone (IZ) (Escherichia coli [2]): 50 mm2

Compound: CCCCCCCC(=O)N[C@H](C(=O)N[C@@H](CC)C(=O)N[C@H]1CCNC(=O)[C@H]([C@@H](C)O)NC(=O)[C@H](CCN)NC(=O)[C@H](CCN)NC(=O)[C@H](CC(C)C)NC(=O)[C@@H](Cc2ccccc2)NC(=O)[C@H](CCN)NC1=O)[C@@H](C)O (Octanoyl-T[Abu][Dab][Dab][dF]L[Dab][Dab]T; lactam 3-C)
- MIC (Escherichia coli [3]): > 32 µg/mL
- inhibition zone (IZ) (Escherichia coli [1]): 194 mm2
- inhibition zone (IZ) (Escherichia coli [2]): 32 mm2
- MIC (Candida albicans): > 32 µg/mL
- MIC (Staphylococcus aureus): > 32 µg/mL
- MIC (Escherichia coli [4]): > 32 µg/mL
- MIC (Escherichia coli [5]): > 32 µg/mL
- MIC (Pseudomonas aeruginosa): > 32 µg/mL
- MIC (Acinetobacter baumannii [6]): > 32 µg/mL
- MIC (Serratia marcescens): > 32 µg/mL
- MIC (Acinetobacter baumannii [7]): > 32 µg/mL
- MIC (Citrobacter freundii): 16 µg/mL (≈ 14.9 µM)
- MIC (Enterobacter cloacae [8]): > 32 µg/mL
- MIC (Enterobacter cloacae [9]): > 32 µg/mL
- MIC (Enterobacter cloacae [10]): 32 µg/mL (≈ 29.8 µM)
- MIC (Klebsiella oxytoca [11]): 32 µg/mL (≈ 29.8 µM)
- MIC (Klebsiella oxytoca [12]): 32 µg/mL (≈ 29.8 µM)
- MIC (Klebsiella pneumoniae [13]): > 32 µg/mL
- MIC (Escherichia coli [14]): > 16 µg/mL
- MIC (Klebsiella pneumoniae [15]): > 32 µg/mL
- MIC (Escherichia coli [16]): > 32 µg/mL

Compound: CCCCCCCC(=O)N[C@H](C(=O)N[C@@H](CCN)C(=O)N[C@H]1CCNC(=O)[C@H]([C@@H](C)O)NC(=O)[C@H](CCN)NC(=O)[C@H](CCN)NC(=O)[C@H](CC(C)C)NC(=O)[C@@H](Cc2ccccc2)NC(=O)[C@H](CC)NC1=O)[C@@H](C)O (Octanoyl-T[Dab][Dab][Abu][dF]L[Dab][Dab]T; lactam 3-C)
- inhibition zone (IZ) (Escherichia coli [1]): 100 mm2
- inhibition zone (IZ) (Escherichia coli [2]): 0 mm2

Compound: CCCCCCCC(=O)N[C@H](C(=O)N[C@@H](CCN)C(=O)N[C@H]1CCNC(=O)[C@H]([C@@H](C)O)NC(=O)[C@H](CCN)NC(=O)[C@H](CC)NC(=O)[C@H](CC(C)C)NC(=O)[C@@H](Cc2ccccc2)NC(=O)[C@H](CCN)NC1=O)[C@@H](C)O (Octanoyl-T[Dab][Dab][Dab][dF]L[Abu][Dab]T; lactam 3-C)
- inhibition zone (IZ) (Escherichia coli [1]): 250 mm2
- inhibition zone (IZ) (Escherichia coli [2]): 60 mm2

Compound: CCCCCCCC(=O)N[C@H](C(=O)N[C@@H](CCN)C(=O)N[C@H]1CCNC(=O)[C@H]([C@@H](C)O)NC(=O)[C@H](CC)NC(=O)[C@H](CCN)NC(=O)[C@H](CC(C)C)NC(=O)[C@@H](Cc2ccccc2)NC(=O)[C@H](CCN)NC1=O)[C@@H](C)O (Octanoyl-T[Dab][Dab][Dab][dF]L[Dab][Abu]T; lactam 3-C)
- inhibition zone (IZ) (Escherichia coli [1]): 170 mm2
- inhibition zone (IZ) (Escherichia coli [2]): 0 mm2

Compound: CCCCCCCC(=O)N[C@@H](CCN)C(=O)N[C@H](C(=O)N[C@@H](CCN)C(=O)N[C@H]1CCNC(=O)[C@H]([C@@H](C)O)NC(=O)[C@H](CCN)NC(=O)[C@H](CC)NC(=O)[C@H](CC(C)C)NC(=O)[C@@H](Cc2ccccc2)NC(=O)[C@H](CC)NC1=O)[C@@H](C)O (Octanoyl-[Dab]T[Dab][Dab][Abu][dF]L[Abu][Dab]T; lactam 4-C)
- inhibition zone (IZ) (Escherichia coli [1]): 0 mm2
- inhibition zone (IZ) (Escherichia coli [2]): 0 mm2

Compound: CCCCCCCC(=O)N[C@@H](CCN)C(=O)N[C@H](C(=O)N[C@@H](CCN)C(=O)N[C@H]1CCNC(=O)[C@H]([C@@H](C)O)NC(=O)[C@H](CC)NC(=O)[C@H](CCN)NC(=O)[C@H](CC(C)C)NC(=O)[C@@H](Cc2ccccc2)NC(=O)[C@H](CC)NC1=O)[C@@H](C)O (Octanoyl-[Dab]T[Dab][Dab][Abu][dF]L[Dab][Abu]T; lactam 4-C)
- inhibition zone (IZ) (Escherichia coli [1]): 10 mm2
- inhibition zone (IZ) (Escherichia coli [2]): 0 mm2

Compound: CC(C)C[C@@H]1NC(=O)[C@@H](Cc2ccccc2)NC(=O)[C@H](CCN)NC(=O)[C@@H](NC(=O)[C@H](CCN)NC(=O)[C@@H](N)[C@@H](C)O)CCNC(=O)[C@H]([C@@H](C)O)NC(=O)[C@H](CCN)NC(=O)[C@H](CCN)NC1=O [POLYMYXIN B NONAPEPTIDE] (H-T[Dab][Dab][Dab][dF]L[Dab][Dab]T; lactam 3-C)
- inhibition zone (IZ) (Escherichia coli [1]): 143 mm2
- inhibition zone (IZ) (Escherichia coli [2]): <=5 mm2

Compound: GENTAMICIN
- IC50 [17]: 90.2 µM

Compound: POLYMYXIN B
- IC50 [17]: 39.3 µM
